Assay results: ChEMBL document CHEMBL1129508, “Betulinic acid derivatives: a new class of specific inhibitors of human immunodeficiency virus type 1 entry” (J Med Chem, 1996); call rule not given here
pIC50: −log10 of the molar value.

Assays:
[1] = test system: CCRF-CEM; assay: Inhibitory activity against the HIV-1 in CEM cells; NA= Not active; assay type: functional, cell-based, Homo sapiens
How it was run: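 HIV-1-induced cytopathicity assay in CEM 4 cells. Viable cells were counted after MTT (3-(4,5-dimethylthiazol-2-yl)-2,5-diphenyltetrazolium bromide) staining. IC50 is the concentration that inhibits viral cytopathicity by 50%. For routine testing the top concentration was generally 3 µM, because solubility was limited above 10 µM.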

[2] = test system: Human immunodeficiency virus 1; assay: Inhibitory activity tested against the HIV-1 in MT-4 cells; assay type: functional, organism-based; conditions: Human immunodeficiency virus 1, MT4
How it was run: (§1)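 HIV-1-induced cytopathicity in CEM 4 or MT-4 cell cultures was assessed by counting viable cells after MTT (3-(4,5-dimethylthiazol-2-yl)-2,5-diphenyltetrazolium bromide) staining. IC50 is the concentration that inhibits cytopathicity by 50%. For routine testing, the highest concentration was generally 3 µM, because solubility was limited above 10 µM.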

[3] = test system: CCRF-CEM; assay: (§2) Inhibitory activity against the HIV-1 in CEM cells; assay type: functional, cell-based; conditions: Homo sapiens; how it was run: as §1
[4] = test system: CCRF-CEM; assay: Inhibitory Activity against the HIV-1 in CEM cells; assay type: functional, Homo sapiens; how it was run: as §1
[5] = test system: CCRF-CEM; assay: as §2; assay type: functional, Homo sapiens; how it was run: as §1
[6] = test system: MT4; assay: Inhibitory activity against the HIV-1 in MT-4 cells; assay type: functional, cell-based; conditions: Homo sapiens; how it was run: as §1
[7] = test system: CCRF-CEM; assay: Inhibitory activity against the HIV-1 in CEM cells at 1 uM concentration; assay type: functional; conditions: Homo sapiens
[8] = test system: Human immunodeficiency virus 1; assay: Inhibitory activity tested against the HIV-1 in CEM cells; assay type: functional, organism-based; conditions: Human immunodeficiency virus 1, CCRF-CEM; how it was run: as §1

Row | Compound | pIC50 [2] | pIC50 [3] | pIC50 [8] | further results
1 | C=C(C)[C@@H]1CC[C@]2(C(=O)NCCC(=O)O)CC[C@]3(C)[C@H](CC[C@@H]4[C@@]5(C)CC[C@H](O)C(C)(C)[C@@H]5CC[C@]43C)[C@@H]12 | – | – | – | IC50 [1]: Not Active
2 | C=C(C)[C@@H]1CC[C@]2(C(=O)NCCCCCCC(=O)O)CC[C@]3(C)[C@H](CC[C@@H]4[C@@]5(C)CC[C@H](O)C(C)(C)[C@@H]5CC[C@]43C)[C@@H]12 | 5.37 | 4.92 | – | –
3 | C=C(C)[C@@H]1CC[C@]2(C(=O)NCC(=O)NCCCCCCCC(=O)O)CC[C@]3(C)[C@H](CCC4[C@@]5(C)CC[C@H](O)C(C)(C)[C@@H]5CC[C@]43C)[C@@H]12 (some centres not stated) | – | – | – | Inhibition [4]: 30%
4 | C=C(C)[C@@H]1CC[C@]2(C(=O)NCCC(=O)NCCCCCCC(=O)O)CC[C@]3(C)[C@H](CCC4[C@@]5(C)CC[C@H](O)C(C)(C)[C@@H]5CC[C@]43C)[C@@H]12 (some centres not stated) | – | – | – | Inhibition [5]: 20%
5 | C=C(C)[C@@H]1CC[C@]2(C(=O)NCCCCCC(=O)O)CC[C@]3(C)[C@H](CC[C@@H]4[C@@]5(C)CC[C@H](O)C(C)(C)[C@@H]5CC[C@]43C)[C@@H]12 | – | 5.64 | – | pIC50 [6]: 5.62
6 | C=C(C)[C@@H]1CC[C@]2(C(=O)NCC(=O)O)CC[C@]3(C)[C@H](CCC4[C@@]5(C)CC[C@H](O)C(C)(C)[C@@H]5CC[C@]43C)[C@@H]12 (some centres not stated) | – | – | – | IC50 [1]: Not Active
7 | Cc1ccnc2c1NC(=O)c1cccnc1N2C1CC1 [NEVIRAPINE] | – | 7.08 | – | –
8 | C=C(C)[C@@H]1CC[C@]2(C(=O)NCCCCC(=O)NCCCCC(=O)O)CC[C@]3(C)[C@H](CCC4[C@@]5(C)CC[C@H](O)C(C)(C)[C@@H]5CC[C@]43C)[C@@H]12 (some centres not stated) | – | 5.35 | – | –
9 | C=C(C)[C@@H]1CC[C@]2(C(=O)NCCCCC(=O)O)CC[C@]3(C)[C@H](CC[C@@H]4[C@@]5(C)CC[C@H](O)C(C)(C)[C@@H]5CC[C@]43C)[C@@H]12 | – | – | – | inhibition at 1 µM [7]: 46%
10 | C=C(C)[C@@H]1CC[C@]2(C(=O)NCCCCCC(=O)NCCCC(=O)O)CC[C@]3(C)[C@H](CCC4[C@@]5(C)CC[C@H](O)C(C)(C)[C@@H]5CC[C@]43C)[C@@H]12 (some centres not stated) | – | 5.52 | – | –
11 | C=C(C)[C@@H]1CC[C@]2(C(=O)NCCCCCCCCCCCCC(=O)O)CC[C@]3(C)[C@H](CCC4[C@@]5(C)CC[C@H](O)C(C)(C)[C@@H]5CC[C@]43C)[C@@H]12 (some centres not stated) | – | – | – | Inhibition [4]: 35%
12 | C=C(C)[C@@H]1CC[C@]2(C(=O)NCCCCCCCC(=O)NCCC(=O)O)CC[C@]3(C)[C@H](CCC4[C@@]5(C)CC[C@H](O)C(C)(C)[C@@H]5CC[C@]43C)[C@@H]12 (some centres not stated) | 7.03 | – | 7.00 | –
13 | C=C(C)[C@@H]1CC[C@]2(C(=O)NCCCCCCCCC(=O)O)CC[C@]3(C)[C@H](CCC4[C@@]5(C)CC[C@H](O)C(C)(C)[C@@H]5CC[C@]43C)[C@@H]12 (some centres not stated) | 5.47 | – | 6.38 | –
14 | C=C(C)[C@@H]1CC[C@]2(C(=O)NCCCCCCCC(=O)NC(C)(C)C(=O)O)CC[C@]3(C)[C@H](CCC4[C@@]5(C)CC[C@H](O)C(C)(C)[C@@H]5CC[C@]43C)[C@@H]12 (some centres not stated) | 7.05 | – | 6.88 | –
15 | C=C(C)[C@@H]1CC[C@]2(C(=O)NCCCCCCCNC(=O)c3cccc(C(=O)O)c3)CC[C@]3(C)[C@H](CCC4[C@@]5(C)CC[C@H](O)C(C)(C)[C@@H]5CC[C@]43C)[C@@H]12 (some centres not stated) | 7.40 | – | 6.98 | –
16 | C=C(C)[C@@H]1CC[C@]2(C(=O)NCCCC(=O)O)CC[C@]3(C)[C@H](CCC4[C@@]5(C)CC[C@H](O)C(C)(C)[C@@H]5CC[C@]43C)[C@@H]12 (some centres not stated) | – | – | – | IC50 [1]: Not Active
17 | C=C(C)[C@@H]1CC[C@]2(C(=O)NCCCCCCC(=O)NCCC(=O)O)CC[C@]3(C)[C@H](CCC4[C@@]5(C)CC[C@H](O)C(C)(C)[C@@H]5CC[C@]43C)[C@@H]12 (some centres not stated) | – | 5.35 | – | –
18 | C=C(C)[C@@H]1CC[C@]2(C(=O)NCCCCCCCC(=O)NC(CC(=O)O)c3ccccc3)CC[C@]3(C)[C@H](CCC4[C@@]5(C)CC[C@H](O)C(C)(C)[C@@H]5CC[C@]43C)[C@@H]12 (some centres not stated) | 7.33 | – | 7.07 | –
19 | C=C(C)[C@@H]1CC[C@]2(C(=O)NCCCC(=O)NCCCCCC(=O)O)CC[C@]3(C)[C@H](CCC4[C@@]5(C)CC[C@H](O)C(C)(C)[C@@H]5CC[C@]43C)[C@@H]12 (some centres not stated) | – | 5.26 | – | –
20 | C=C(C)[C@@H]1CC[C@]2(C(=O)NCCCCCCCC(=O)NCC(O)CC(=O)O)CC[C@]3(C)[C@H](CCC4[C@@]5(C)CC[C@H](O)C(C)(C)[C@@H]5CC[C@]43C)[C@@H]12 (some centres not stated) | 7.48 | – | 6.70 | –
21 | C=C(C)[C@@H]1CC[C@]2(C(=O)NCCCCCCCNC(=O)CCC(=O)O)CC[C@]3(C)[C@H](CCC4[C@@]5(C)CC[C@H](O)C(C)(C)[C@@H]5CC[C@]43C)[C@@H]12 (some centres not stated) | 7.28 | – | 7.02 | –
22 | C=C(C)[C@@H]1CC[C@]2(C(=O)NCCCCCCCC(=O)NCC(=O)O)CC[C@]3(C)[C@H](CC[C@@H]4[C@@]5(C)CC[C@H](O)C(C)(C)[C@@H]5CC[C@]43C)[C@@H]12 | 6.81 | – | 6.82 | –
